# Test results published in ChEMBL document CHEMBL1152313, “Cytotoxic and HIF-1alpha inhibitory compounds from Crossosoma bigelovii” (J Nat Prod, 2009).
# Active and inactive are the calls of the source. The rule behind the calls is not given here.
# Key:
# U-251 [1] = assay: Growth inhibition of human U251 cells stably transfected with pGL3 plasmid after 24 hrs; format: cell-based; details: u-251, 24 h
# U-251 [2] = assay: Growth inhibition of human U251 cells stably transfected with pGL2-TK-HRE plasmid after 24 hrs; format: cell-based; details: u-251, 24 h
# HT-29 = assay: Cytotoxicity against human HT-29 cells by MTT assay; format: functional
# Procedure, shortened: (§1)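 Cells were grown in MEM with 10% fetal calf serum, 0.1 g L⁻¹ penicillin G and 0.1 g L⁻¹ streptomycin sulfate. They were seeded into 96-well plates one day before dosing and incubated overnight at 37 °C. Compounds were dissolved in DMSO, diluted in medium to several concentrations and left on the cells for six days. Survival was read colorimetrically by MTT at 547 nm, with adriamycin as reference.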
# [3] = molecular target: T1, Hypoxia inducible factors; HIF-1-alpha, HIF-2-alpha (Homo sapiens, UniProt Q16665+Q99814); assay: Inhibition of HIF1 activation in human U251 cells stably transfected in pGL2-TK-HRE plasmid under hypoxic condition after 16 to 24 hrs by luciferase reporter gene assay; format: cell-based; details: u-251
# MCF7 = assay: Cytotoxicity against human MCF7 cells by MTT assay; format: functional; procedure, shortened: as §1
# A549 = assay: Cytotoxicity against human A549 cells by MTT assay; format: functional
# [4] = molecular target: T1, Hypoxia inducible factors; HIF-1-alpha, HIF-2-alpha; assay: Inhibition of HIF1 activation in human U251 cells stably transfected in pGL3 plasmid under hypoxic condition assessed as reduction of luciferase expression at 0.062 uM after 16 to 24 hrs by luciferase reporter gene assay; format: cell-based; parameters: scale not given: the % may be the effect or the level left; details: U-251
# U-251 [5] = assay: Inhibition of HIF1alpha protein expression in wild type human U251 cells under hypoxic condition at 0.025 uM treated 8 hrs before hypoxia induction; format: functional, cell-based
# U-251 [6] = assay: Reduction in VEGF mRNA expression in wild type human U251 cells under hypoxic condition after 16 hrs; format: functional, cell-based
# Procedure, shortened: (§2)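 Wild-type U251 cells treated 8 or 16 h under hypoxia (1% O₂, 37 °C). Total RNA isolated; 500 ng reverse-transcribed (10 min 25 °C, 30 min 48 °C, 5 min 95 °C). VEGF or CA9 transcript quantified by real-time PCR on 5 ng cDNA in triplicate (2 min 50 °C, 10 min 95 °C, then 40 cycles of 15 s 95 °C and 1 min 60 °C).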
# [7] = molecular target: T1, Hypoxia inducible factors; HIF-1-alpha, HIF-2-alpha; assay: Inhibition of HIF1 activation in human U251 cells transiently transfected in pGL2-TK-HRE plasmid under hypoxic condition at 0.1 to 0.005 uM after 16 hrs by luciferase reporter gene assay; format: cell-based; details: U-251
# Procedure, shortened: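 Wild-type U251 cells transiently transfected with pGL2-TK-HRE using Effectene for 16 h. Medium then changed and compound added for 16 h under hypoxia (1% O₂, 5% CO₂, 37 °C) or normoxia (21% O₂). Luciferase read with Steady Glo reagent.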
# U-251 [8] = assay: Reduction in carbonic anhydrase 9 mRNA expression in wild type human U251 cells under hypoxic condition at 0.1 uM after 16 hrs; format: functional, cell-based; procedure, shortened: as §2
# U-251 [9] = assay: Reduction in VEGF mRNA expression in wild type human U251 cells under hypoxic condition after 8 hrs; format: functional, cell-based; procedure, shortened: as §2
# U-251 [10] = assay: Inhibition of HIF1alpha protein expression in wild type human U251 cells under hypoxic condition at 0.025 uM treated 16 hrs before hypoxia induction; format: functional, cell-based
# U-251 [11] = assay: Reduction in carbonic anhydrase 9 mRNA expression in wild type human U251 cells under hypoxic condition at 0.1 uM after 8 hrs; format: functional, cell-based; procedure, shortened: as §2
# [12] = molecular target: T1, Hypoxia inducible factors; HIF-1-alpha, HIF-2-alpha; assay: Inhibition of HIF1 activation in human U251 cells stably transfected in pGL2-TK-HRE plasmid under hypoxic condition assessed as reduction of luciferase expression at 0.062 uM after 16 to 24 hrs by luciferase reporter gene assay; format: cell-based; parameters: scale not given: the % may be the effect or the level left; details: U-251
SMILES,Activity (U-251 [1]),Activity (U-251 [2]),GI50 (HT-29) [µM],EC50 [3] [µM],GI50 (MCF7) [nM],GI50 (A549) [nM],other results
CO[C@H]1[C@H](O[C@H]2CC[C@]3(C=O)[C@H]4CC[C@]5(C)[C@@H](C6=CC(=O)OC6)CC[C@]5(O)[C@@H]4CC[C@]3(O)C2)O[C@H](C)C[C@H]1O[C@@H]1O[C@H](CO)[C@@H](O)[C@H](O)[C@H]1O,Non-toxic,Non-toxic,0.07,0.6,10,8,
Cc1cc(=O)c2c(O)cc(O[C@@H]3O[C@H](CO[C@@H]4O[C@@H](C)[C@H](O)[C@@H](O)[C@H]4O)[C@@H](O)[C@H](O)[C@H]3O)cc2o1,,,6,,800,400,
CO[C@H]1C[C@H](O[C@H]2CC[C@]3(C=O)[C@H]4CC[C@]5(C)[C@@H](C6=CC(=O)OC6)CC[C@]5(O)[C@@H]4CC[C@]3(O)C2)O[C@H](C)[C@H]1O[C@@H]1O[C@H](CO)[C@@H](O)[C@H](O)[C@H]1O,Non-toxic,Non-toxic,,,,,
COc1c(O[C@@H]2O[C@H](CO[C@@H]3O[C@@H](C)[C@H](O)[C@@H](O)[C@H]3O)[C@@H](O)[C@H](O)[C@H]2O)cc2oc(C)cc(=O)c2c1O,,,6,,800,400,
CO[C@H]1C[C@H](O[C@H]2CC[C@]3(C=O)[C@H]4CC[C@]5(C)[C@@H](C6=CC(=O)OC6)CC[C@]5(O)[C@@H]4CC[C@]3(O)C2)O[C@H](C)[C@H]1O[C@@H]1O[C@H](CO[C@@H]2O[C@H](CO)[C@@H](O)[C@H](O)[C@H]2O)[C@@H](O)[C@H](O)[C@H]1O,Non-toxic,Non-toxic,,0.04,,,
COc1cc(O)c2c(=O)cc(C)oc2c1 [EUGENIN],,,25,,10000,14000,
C[C@@H]1O[C@@H](O[C@H]2CC[C@]3(C=O)[C@H]4CC[C@]5(C)[C@@H](C6=CC(=O)OC6)CC[C@]5(O)[C@@H]4CC[C@]3(O)C2)[C@H](O)[C@H](O)[C@H]1O [CONVALLATOXIN],Non-toxic,Non-toxic,,0.02,,,Activity [4]: 50%; Activity (U-251 [5]): Active; Activity (U-251 [6]): Active; Activity [7]: Active; Activity (U-251 [8]): Active; Activity (U-251 [9]): Active; Activity (U-251 [10]): Active; Activity (U-251 [11]): Active; Activity [12]: 77%
C[C@]12CC[C@H]3[C@@H](CC[C@]4(O)C[C@@H](O)CC[C@]34C=O)[C@@]1(O)CC[C@@H]2C1=CC(=O)OC1 [STROPHANTHIDIN],Non-toxic,Non-toxic,,,,,
COc1cccc2c1C(=O)c1c(O)c3c(c(O)c1C2=O)C[C@@](O)(C(=O)CO)C[C@@H]3O[C@H]1C[C@H](N)[C@H](O)[C@H](C)O1 [DOXORUBICIN],,,0.06,0.12,100,7,
Cc1cc(=O)c2c(O)cc(O)cc2o1 [NOREUGENIN],,,> 50,,> 50000,> 50000,
COc1c(O)cc2oc(C)cc(=O)c2c1O [PISONIN B],,,180,,> 450000,225000,
CC[C@@]1(O)C(=O)OCc2c1cc1n(c2=O)Cc2cc3c(CN(C)C)c(O)ccc3nc2-1,,,,,,,Activity (U-251 [9]): inactive
